Laboratory results taken from ChEMBL document CHEMBL3085698, “Bioactive lignans from the trunk of Abies holophylla” (J Nat Prod, 2013).

Tests used:
[1] = Cytotoxicity against LPS-stimulated mouse BV2 cells assessed as cell viability by MTT assay relative to control; format: cell-based; conditions: bv-2
Outline: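 MTT viability read in the same BV-2 setup: cells at 3 × 10^4 cells/well in DMEM with 5% FBS, compound pretreatment for 30 min, then 100 ng/mL LPS stimulation for 24 h.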

[2] = Antineuroinflammatory activity in mouse BV2 cells assessed as inhibition of LPS-induced NO production incubated 30 mins prior to LPS-challenge measured after 24 hrs by Griess assay; format: functional, cell-based; conditions: BV-2
Outline: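 BV-2 microglia grown in DMEM with 5% FBS and 1% penicillin-streptomycin, plated at 3 × 10^4 cells/well and left 24 h. Compounds added 30 min before 100 ng/mL LPS for 24 h. Supernatant nitrite measured by Griess reagent (1% sulphanilamide, 0.1% naphthylethylenediamine in 5% phosphoric acid), read at 540 nm after 10 min against a sodium nitrite standard. L-NMMA as positive control. IC50 reported.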

C6 = test: Induction of NGF secretion in rat C6 cells at 10 uM after 24 hrs by ELISA relative to control; format: functional
Outline: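 Rat C6 glioma cells kept in DMEM with 10% FBS and 1% penicillin-streptomycin under 5% CO2, seeded at 1 × 10^5 cells/well. After 24 h, medium switched to DMEM with 2% FBS containing compound for one day. NGF released into the supernatant quantified by ELISA; viability checked by MTT. 6-Shogaol as positive control.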

| IC50 [2] | Compound | Activity [1] | Activity (C6) |
| --- | --- | --- | --- |
| 31 µM | COc1cc(CCCO)ccc1O[C@@H](CO)Cc1ccc(O[C@@H]2OC[C@@H](O)[C@H](O)[C@H]2O)c(OC)c1 | Non-toxic | 169% |
|  | COc1cc(C[C@H]2[C@@H](OC)OC[C@@H]2[C@H](O)c2ccc(O)c(OC)c2)ccc1O |  | 165% |
|  | COc1cc([C@@H]2Oc3c(OC)cc(CCCO)cc3[C@H]2CO)ccc1O[C@@H]1O[C@@H](C)[C@H](O)[C@@H](OC)[C@H]1O |  | 159% |
| 36.4 µM | COc1cc(C[C@H]2[C@H](OC)OC[C@@H]2[C@H](O)c2ccc(O)c(OC)c2)ccc1O | Non-toxic |  |
| 32.9 µM | COc1cc([C@@H]2Oc3c(O)cc(CCCO)cc3[C@H]2CO)ccc1O[C@@H]1O[C@@H](C)[C@H](O)[C@@H](OC)[C@H]1O (relative stereo) | Non-toxic |  |
|  | CCCCC/C=C/C(=O)CCc1ccc(O)c(OC)c1 [SHOGAOL] |  | 129% |

| Compound | IC50 [2] | Activity [1] | Activity (C6) |
| --- | --- | --- | --- |
| COc1cc([C@H]2c3cc(O)c(OC)cc3C[C@H]3C(=O)OC[C@H]23)ccc1O [ALPHA-CONIDENDRIN] | 28.5 µM | Non-toxic |  |
